Experimental data from different studies.
Cell line: HL-60
Effect on: cell growth or viability

FC(F)(F)c1ccc(-c2cc(CNc3cccc4cccnc34)on2)cc1
IC50 (MTS; 72 h): > 100 µM

O=C(CSc1nc2ccccc2s1)N/N=C/c1ccc(OCC(=O)Nc2ccc([N+](=O)[O-])cc2)cc1
IC50 (MTS; 72 h): 16.1 µM

COc1ccc(Nc2ncnc3c2ncn3Cc2ccc(C(=O)NO)cc2)cc1
IC50 (MTT; 72 h): 1.98 µM

FC(F)(F)c1cc(OCc2cc(-c3ccccc3)no2)c2ccccc2n1
IC50 (MTS; 72 h): > 100 µM

COc1ccc(Nc2ncnc3c2ncn3Cc2ccc(C(=O)Nc3ccccc3N)cc2)cc1
IC50 (MTT; 72 h): 4.12 µM

Nc1cccc2c1C(=O)N(C1CCC(=O)NC1=O)C2=O (stereo not drawn)
IC50 (CCK-8; 7 days): > 10 µM

c1ccc(-c2cc(CNc3cccc4cccnc34)on2)cc1
IC50 (MTS; 72 h): 79.6 µM

O=C(CSc1nc2ccccc2s1)N/N=C/c1ccc(OCC(=O)Nc2cccc(Cl)c2)cc1
IC50 (MTS; 72 h): > 100 µM

COc1cc([C@@H]2c3cc4c(cc3[C@@H](O[C@@H]3O[C@@H]5CO[C@@H](C)O[C@H]5[C@H](O)[C@H]3O)[C@H]3COC(=O)[C@H]23)OCO4)cc(OC)c1O
IC50 (XTT; 75 h): 1.22 µM

O=C(NO)c1ccc(Cn2cnc3c(Nc4ccc(F)c(Cl)c4)ncnc32)cc1
IC50 (MTT; 72 h): 2.55 µM

N#Cc1ccc(-c2cc(COc3cc(C(F)(F)F)nc4ccccc34)on2)cc1
IC50 (MTS; 72 h): 62.2 µM

O=C(CSc1nc2ccccc2s1)N/N=C/c1ccc(OCC(=O)Nc2cccc(Br)c2)cc1
IC50 (MTS; 72 h): > 100 µM
